Test results reported in ChEMBL document CHEMBL4130408, “Photoactivation provides a mechanistic explanation for pan-assay interference behaviour of 2-aminopyrroles in lipoxygenase inhibition” (Eur J Med Chem, 2017).

target: T1, Polyunsaturated fatty acid lipoxygenase ALOX15 (Homo sapiens) (UniProt P16050); assay: Inhibition of recombinant human 15-LOX-1 expressed in Escherichia coli BL21(DE3) assessed as residual activity at 50 uM using linoleic acid as substrate preincubated for 10 mins followed by substrate addition
T1 sequence (whole entry): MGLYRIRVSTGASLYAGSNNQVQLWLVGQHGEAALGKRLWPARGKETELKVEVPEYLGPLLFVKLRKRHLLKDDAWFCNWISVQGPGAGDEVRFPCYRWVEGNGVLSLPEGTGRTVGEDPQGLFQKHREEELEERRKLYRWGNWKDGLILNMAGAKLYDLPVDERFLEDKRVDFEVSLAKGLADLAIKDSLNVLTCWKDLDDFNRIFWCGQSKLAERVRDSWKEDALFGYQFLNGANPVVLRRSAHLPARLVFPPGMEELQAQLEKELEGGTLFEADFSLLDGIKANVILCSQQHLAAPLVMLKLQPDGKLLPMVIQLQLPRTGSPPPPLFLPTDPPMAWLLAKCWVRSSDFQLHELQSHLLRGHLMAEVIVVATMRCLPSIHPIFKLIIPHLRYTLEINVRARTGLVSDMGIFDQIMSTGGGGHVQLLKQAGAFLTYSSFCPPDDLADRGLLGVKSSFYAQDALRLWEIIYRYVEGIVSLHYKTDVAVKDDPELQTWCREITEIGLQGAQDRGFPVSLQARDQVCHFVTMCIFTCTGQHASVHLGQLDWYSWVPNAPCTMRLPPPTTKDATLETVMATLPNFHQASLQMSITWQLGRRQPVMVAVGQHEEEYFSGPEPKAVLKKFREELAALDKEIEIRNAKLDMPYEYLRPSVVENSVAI
How it was run: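 h-15-LOX-1 (1:100 enzyme stock, 1:400 final) preincubated 10 min at room temperature with inhibitor in 25 mM HEPES pH 7.4, then linoleic acid added to 25 µM final (inhibitor 50 µM final). 13(S)-HpODE formation read as A234 over time, rate taken from linear part within first 16 min; no-inhibitor = 100%, no-enzyme = 0%. Triplicate.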

Activity	SMILES
100%	Nc1[nH]c(C(=O)c2ccccc2)c(-c2ccc(Cl)cc2)c1C(=O)c1ccc(Cl)cc1
82.5%	Nc1[nH]c(C(=O)c2ccccc2)c(-c2cccnc2)c1C(=O)NCCc1c[nH]c2ccccc12
122%	CC(NC(=O)c1c(N)[nH]c(C(=O)c2ccc(Cl)cc2)c1-c1ccc(Br)cc1)c1cccc2ccccc12 (configuration not stated)
66.4%	COc1ccc(CCNC(=O)c2c(N)[nH]c(C(=O)c3ccccc3)c2-c2ccc(N(C)C)cc2)cc1
73.5%	Nc1[nH]c(C(=O)c2ccccc2)c(-c2ccc(Br)cc2)c1C(=O)NCCc1c[nH]c2ccccc12
64.5%	COc1ccc(C(=O)c2[nH]c(N)c(C(=O)NCCc3c[nH]c4ccccc34)c2-c2ccc(Cl)cc2Cl)cc1
83.5%	Nc1[nH]c(C(=O)c2ccccc2)c(-c2ccc3ccccc3c2)c1C(=O)NC1CC1
75.6%	COCCNC(=O)c1c(N)[nH]c(C(=O)c2ccc(Br)cc2)c1-c1cccc2ccc(OC)cc12
71.3%	COc1ccc(C(=O)c2[nH]c(N)c(C(=O)NCCc3c[nH]c4ccccc34)c2-c2c(F)cccc2Cl)cc1
110%	COc1cc(-c2c(C(=O)c3ccccc3)[nH]c(N)c2C(N)=O)ccc1F
92.2%	Cc1ccc(S(=O)(=O)n2c(-c3ccccc3)cc(C(=O)NC3CC3)c2N)cc1
126%	Nc1[nH]c2ccccc2c1C(=O)NC1CC1
91.2%	Nc1[nH]c(C(=O)c2ccccc2)c(-c2ccc(Cl)cc2Br)c1C(=O)c1cccs1
19.3%	Nc1[nH]c(C(=O)c2ccc(Br)cc2)c(-c2ccc(Cl)cc2)c1C(=O)NCCc1c[nH]c2ccccc12
77.3%	Cc1ccc([C@H](C)NC(=O)c2c(N)[nH]c(C(=O)c3ccccc3)c2-c2cc(Cl)cc(Cl)c2)cc1
94.9%	Cc1ccccc1-c1c(C(=O)c2ccccc2)[nH]c(N)c1C(=O)c1ccc(Cl)cc1
75.9%	Nc1[nH]c(C(=O)c2ccc(Br)cc2)c(-c2ccc3c(c2)OCO3)c1C(=O)NCCc1c[nH]c2ccccc12
91%	Nc1[nH]c(C(=O)c2ccccc2)c(-c2ccncc2)c1C(=O)NC1CC1
94.9%	Nc1[nH]c(C(=O)c2ccccc2)c(-c2ccc(Cl)cc2)c1C(=O)NCCC1=CCCCC1
87.4%	NC(=O)c1c(N)[nH]c(C(=O)c2ccccc2)c1-c1ccccc1Br
125%	Nc1[nH]c2cc(C(F)(F)F)ccc2c1C(=O)NC1CCCCC1
96.2%	Nc1[nH]c(C(=O)c2ccc(Cl)cc2)c(-c2ccc(Br)cc2)c1C(=O)c1c[nH]c2ccc(F)cc12
86.5 to 87.5%	Nc1[nH]c(C(=O)c2ccccc2)c(-c2ccc(Cl)cc2)c1C(=O)c1c[nH]c2cc(F)ccc12
102%	Nc1[nH]c2cc(C(F)(F)F)ccc2c1C(=O)NCc1ccc(F)cc1
90.7%	COc1ccc(-c2c(C(=O)c3ccccc3)[nH]c(N)c2C(=O)NCc2ccccc2)cc1OC
107%	CCCCNC(=O)c1c(N)[nH]c(C(=O)c2ccc(F)cc2)c1-c1ccc(Cl)cc1C

Activity	SMILES
87.9%	Nc1[nH]c(C(=O)c2ccccc2)c(-c2ccc(Cl)cc2)c1C(=O)O
71.3%	CC(NC(=O)c1c(N)[nH]c(C(=O)c2ccccc2)c1-c1ccccc1Br)c1cccc2ccccc12 (configuration not stated)
45.5%	Nc1[nH]c(C(=O)c2ccccc2)c(-c2ccccc2C(F)(F)F)c1C(=O)NCCc1c[nH]c2ccccc12
36.8%	Nc1[nH]c(C(=O)c2ccccc2)c(-c2ccc(Cl)c(Cl)c2)c1C(=O)NCCc1c[nH]c2ccccc12
33.3%	Cc1ccc(-c2c(C(=O)c3ccccc3)[nH]c(N)c2C(=O)NCCc2c[nH]c3ccccc23)cc1
104%	CCCCNC(=O)c1c(N)[nH]c(C(=O)c2ccccc2)c1-c1ccc(Cl)cc1
98.5%	Cc1cc(C)cc(-c2c(C(=O)c3ccc(Br)cc3)[nH]c(N)c2C(=O)NCc2ccc(Cl)cc2)c1
92.2%	N#Cc1c(N)[nH]c(C(=O)c2ccccc2)c1-c1ccc(Cl)cc1
117%	COc1ccc(-c2c(C(=O)c3ccccc3)[nH]c(N)c2C(N)=O)cc1OC
74.8%	COC(=O)c1c(N)[nH]c(C(=O)c2ccccc2)c1-c1ccccc1Br
61.9%	Nc1[nH]c(C(=O)c2ccccc2)c(-c2ccccc2Br)c1C(=O)NCCc1c[nH]c2ccccc12
90.8%	CCCCCCNC(=O)c1c(N)[nH]c(C(=O)c2ccccc2)c1-c1ccc(O)cc1
87.2%	CC(C)(C)C(=O)c1c(N)[nH]c(C(=O)c2ccccc2)c1-c1ccc(Br)cc1
105%	Nc1[nH]c(C(=O)c2ccc(Cl)cc2)c(-c2ccc(Br)cc2)c1C(=O)NCc1ccc(Cl)cc1Cl
103%	COCCNC(=O)c1c(N)[nH]c(C(=O)c2ccc(Br)cc2)c1-c1ccc(Br)cc1
84.7%	Nc1[nH]c(C(=O)c2ccccc2)c(-c2ccc(Cl)cc2)c1C(=O)NCCc1c[nH]c2ccccc12
41.9%	COc1ccc(C(=O)c2[nH]c(N)c(C(=O)NCCc3c[nH]c4ccccc34)c2-c2ccc(Cl)c(Cl)c2)cc1
115%	Nc1[nH]c(C(=O)c2ccccc2)c(-c2cccc3ccccc23)c1C(=O)NCc1ccc(Cl)cc1Cl
35.3%	COc1ccc(-c2c(C(=O)c3ccccc3)[nH]c(N)c2C(=O)NCCc2c[nH]c3ccccc23)cc1
86.4%	Nc1[nH]c(C(=O)c2ccccc2)c(-c2ccccc2C(F)(F)F)c1C(=O)c1cccs1
97.2%	COc1ccc(C(=O)c2[nH]c(N)c(C(=O)NCCc3c[nH]c4ccccc34)c2-c2ccccc2C(F)(F)F)cc1
62.5%	Cc1ccccc1-c1c(C(=O)c2ccccc2)[nH]c(N)c1C(=O)NCCc1c[nH]c2ccccc12
89.9%	Nc1[nH]c(C(=O)c2ccccc2)c(-c2cccc3ccccc23)c1C(=O)c1c(-c2ccccc2)[nH]c2ccccc12
106%	Nc1[nH]c(C(=O)c2ccccc2)c(-c2ccncc2)c1C(=O)NCCc1c[nH]c2ccccc12
99.9%	Nc1[nH]c(C(=O)c2ccccc2)c(-c2cccnc2)c1C(=O)NCCc1ccc(Cl)cc1Cl
89.4%	COc1ccc(C(=O)c2[nH]c(N)c(C(=O)c3c[nH]c4ccccc34)c2-c2ccc(OC)cc2)cc1

Activity	SMILES
63.4%	N#Cc1c(N)[nH]c(C(=O)c2ccccc2)c1-c1ccc(Br)cc1
34%	COc1ccc2cccc(-c3c(C(=O)c4ccc(Br)cc4)[nH]c(N)c3C(=O)NC3CCCCC3)c2c1
98.6%	Nc1[nH]c(C(=O)c2ccccc2)c(-c2ccc3ccccc3c2)c1C(=O)NCc1cccc2ccccc12
74.7%	Nc1[nH]c(C(=O)c2ccccc2)c(-c2ccc(C(F)(F)F)cc2)c1C(=O)NCc1ccc(Cl)cc1Cl
55.3%	Nc1[nH]c(C(=O)c2ccccc2)c(-c2ccccn2)c1C(=O)c1c[nH]c2ccc(Br)cc12
107%	Nc1[nH]c(C(=O)c2ccccc2)c(-c2cccc3ccccc23)c1C(=O)c1ccc(Br)cc1
90.2%	COc1ccc(-c2c(C(=O)c3ccccc3)[nH]c(N)c2C(=O)NC2CC2)cc1OC
114%	CN(C)CCCNC(=O)c1c(N)[nH]c(C(=O)c2ccc(Br)cc2)c1-c1ccc(Br)cc1
79.1%	NC(=O)c1c(N)[nH]c(C(=O)c2ccccc2)c1-c1ccc2ccccc2c1
109%	Nc1[nH]c2cc(C(F)(F)F)ccc2c1C(=O)N1CCN(CCc2ccccc2)CC1
123%	Nc1[nH]c(C(=O)c2ccccc2)c(-c2ccc(Cl)cc2)c1C(=O)N1CCCC1
62.2%	Nc1[nH]c(C(=O)c2ccccc2)c(-c2ccc(Br)cc2)c1C(=O)c1ccc(Br)cc1
50.9%	Nc1[nH]c(C(=O)c2ccccc2)c(-c2ccc(Cl)cc2)c1C(=O)c1c[nH]c2ccc(Br)cc12
91.3%	Nc1[nH]c(C(=O)c2ccccc2)c(-c2ccccc2Br)c1C(=O)NCc1ccc(-c2ccccc2)cc1
115%	COc1ccc2cccc(-c3c(C(=O)c4ccc(Br)cc4)[nH]c(N)c3C(=O)NCc3ccc(-c4ccccc4)cc3)c2c1
116%	Nc1[nH]c(C(=O)c2ccccc2)c(-c2ccc(F)cc2)c1C(=O)c1c[nH]c2ccccc12
85%	Nc1[nH]c(C(=O)c2ccccc2)c(-c2ccc([N+](=O)[O-])cc2)c1C(=O)N1CCC(CO)CC1
108%	Nc1[nH]c(C(=O)c2ccccc2)c(-c2cccc3ccccc23)c1C(=O)c1ccccc1
54.3%	Nc1[nH]c(C(=O)c2ccccc2)c(-c2ccc([N+](=O)[O-])cc2)c1C(=O)NCCc1c[nH]c2ccccc12
73.7%	Nc1[nH]c(C(=O)c2ccccc2)c(-c2cccc3ccccc23)c1C(=O)c1cccs1
86.1%	Nc1[nH]c(C(=O)c2ccc(Br)cc2)c(-c2ccncc2)c1C(=O)NCCc1c[nH]c2ccccc12
-47.3%	Cc1cc(C)cc(-c2c(C(=O)c3ccccc3)[nH]c(N)c2C(=O)NCCc2c[nH]c3ccccc23)c1
63.2%	Nc1[nH]c(C(=O)c2ccccc2)c(-c2ccccc2)c1C(=O)NCCc1c[nH]c2ccccc12
93.8%	Nc1[nH]c(C(=O)c2ccccc2)c(-c2ccccc2Br)c1C(=O)NCCc1ccc(Cl)cc1Cl

SMILES	Activity
COC(=O)c1c(N)[nH]c(C(=O)c2ccccc2)c1-c1ccc(Cl)cc1	96%
